Assay results reported in PubChem BioAssay.
Calls of active or inactive are those of the source.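 How the source made its calls, unless noted: active means Her2 level under about 52% in both replicate screens, with viability over 70% of control (limit read from the data); inconclusive means Her2 under the limit in one screen only, or viability under 70%; inactive means Her2 level above the set limit.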

What was measured:
[1] = Her2 expression decrease, cell viability multiplex – SKBR3 breast tumor cells, AlphaScreen, ATP viability, primary screen (AID 461); details: SKBR3 Her2 protein level, 18-24 h, measured here: SKBR3 viability, ATP luminescence, at 10 µM;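 on Her2 level: lower value means less Her2 protein in the cells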;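 on viability: percent of carrier control wells set as 100% viability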
[2] = target: Receptor tyrosine-protein kinase erbB-2 (Homo sapiens) (UniProt P04626); test: as above; details: 18-24 h, at 10 µM, stronger effect = lower value
Sequence of Receptor tyrosine-protein kinase erbB-2 (Homo sapiens) (P04626 whole entry, looked up): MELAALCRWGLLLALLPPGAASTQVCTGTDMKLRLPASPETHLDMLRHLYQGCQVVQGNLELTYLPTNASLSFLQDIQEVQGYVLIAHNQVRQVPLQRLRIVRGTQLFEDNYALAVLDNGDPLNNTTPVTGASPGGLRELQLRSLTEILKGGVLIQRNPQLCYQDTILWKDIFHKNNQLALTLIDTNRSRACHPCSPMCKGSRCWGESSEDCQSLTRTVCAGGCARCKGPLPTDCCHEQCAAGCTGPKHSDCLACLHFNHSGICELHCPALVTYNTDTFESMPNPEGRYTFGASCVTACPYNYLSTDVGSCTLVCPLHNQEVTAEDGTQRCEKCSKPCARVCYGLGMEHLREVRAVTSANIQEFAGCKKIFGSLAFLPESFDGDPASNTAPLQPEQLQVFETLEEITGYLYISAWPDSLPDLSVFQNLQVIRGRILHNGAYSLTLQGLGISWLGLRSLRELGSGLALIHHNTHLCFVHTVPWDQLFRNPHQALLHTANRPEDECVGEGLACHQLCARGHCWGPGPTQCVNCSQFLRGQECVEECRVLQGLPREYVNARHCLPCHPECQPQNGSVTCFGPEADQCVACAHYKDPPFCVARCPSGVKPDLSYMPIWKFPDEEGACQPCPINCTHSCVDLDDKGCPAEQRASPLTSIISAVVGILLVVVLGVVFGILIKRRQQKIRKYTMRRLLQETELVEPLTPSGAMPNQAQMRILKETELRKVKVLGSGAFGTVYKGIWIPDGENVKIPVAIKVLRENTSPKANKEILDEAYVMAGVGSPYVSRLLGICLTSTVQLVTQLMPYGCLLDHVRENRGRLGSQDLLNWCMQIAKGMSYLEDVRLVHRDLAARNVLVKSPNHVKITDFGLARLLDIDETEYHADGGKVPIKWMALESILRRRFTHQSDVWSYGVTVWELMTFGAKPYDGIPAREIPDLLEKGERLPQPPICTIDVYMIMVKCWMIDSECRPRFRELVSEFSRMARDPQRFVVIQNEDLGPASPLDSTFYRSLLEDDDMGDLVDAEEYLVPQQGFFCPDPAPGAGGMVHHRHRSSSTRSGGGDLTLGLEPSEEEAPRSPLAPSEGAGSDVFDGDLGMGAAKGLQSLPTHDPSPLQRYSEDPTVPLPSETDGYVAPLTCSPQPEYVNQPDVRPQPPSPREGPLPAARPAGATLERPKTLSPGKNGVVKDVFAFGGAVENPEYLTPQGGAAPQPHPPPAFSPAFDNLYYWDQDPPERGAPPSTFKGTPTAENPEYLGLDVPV

[3] = reduced viability of SK-BR-3 breast cancer cells – cell-based, 24 h, human, pilot screen (AID 572;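 active means viability at or below 10% of carrier control in both of two separate runs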;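 further: compound exposure lasted between 18 and 24 h rather than exactly 24 h; 100% = carrier-treated control wells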); details: SK-BR-3 viability, CellTiter-Glo luminescence, at 10 µM, stronger effect = lower value
[4] = HUVEC growth inhibition – cell-based, human, primary screen (AID 575;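 active means viability at or below 30% in both replicate assays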;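 further: 100% = median of untreated cell wells with 0.1% DMSO on each plate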); details: HUVEC proliferation, CellTiter-Glo luminescence, 72 h; at 10 µM; stronger effect = lower value
Method in brief: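 Test system – primary HUVEC, no more than 12 passages · Dosing – one dose, 10 µM final, 0.1% DMSO · Times – 72 h treatment at 37 °C · Measured by – ATP-based CellTiter-Glo luminescent read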

[5] = H69AR cell proliferation blockers – human, duplicate replicates, primary screen (AID 580;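 active means viability at or under a set limit in both replicates, limit being median viability minus 3 SD, cut at about 48% in these data, passing the limit was not always enough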;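 further: 100% = mean luminescence of untreated wells and 0% = no signal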); details: H69AR lung tumor cells viability, ATP luminescence, 72 h; at 10 µM; stronger effect = lower value
[6] = MRP1 drug-resistance reversers in H69AR cells – cell-based, doxorubicin co-treatment, pilot screen (AID 601;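 active means viability loss from added drug above about 55%, and viability with drug at most 40%, in both replicates, limit read from the data, passing the limit was not always enough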); details: CellTiter-Glo, 72 h, at 10 µM; for differential viability (reversal): stronger effect = higher value
[7] = yeast transport mutant growth inhibition pilot in 384-well plates, post-Golgi transport modulator project (AID 636; in the data active means inhibition above about 31%); details: absorbance 615 nm, about 18 h, stronger effect = higher value
[8] = growth suppression of yeast trafficking mutant, preliminary HTS, modulators of trafficking downstream of Golgi apparatus project, 1536-format plate, OD 615 nm (AID 637; in the data active means inhibition above about 30%); details: yeast transport mutant growth, absorbance 615 nm, 18 h; stronger effect = higher value
[9] = H69AR cells + 2 uM doxorubicin, measured here: viability with 2 uM doxorubicin, stronger effect = lower value
[10] = H69AR cells, compound alone cytotoxicity

SMILES | viability [1] | Her2 level [2] | viability [3] | viability [4] | viability [5] | differential viability (reversal) ([6]; H69AR cells + 2 uM doxorubicin) | viability [6, 9] | viability [6, 10] | inhibition [7] | inhibition [8]
CCOC(=O)c1[nH]c(C)c(C(=O)Nc2ccccc2F)c1C | 89.5% | 75.5% (inactive) | 89.5% (inactive) | 61.8% (inactive) | 16.1% (active) | -51% (inactive) | 67.1% | 16.1% | -4.47% (inactive) | 4.13% (inactive)
COc1ccccc1C(O)P(=O)(OC(C)C)c1ccc(N(C)C)cc1 (stereo not given) | 101% | 120% (inactive) | 101% (inactive) | 104% (inactive) | 98.1% (inactive) | 11.6% (inactive) | 86.5% | 98.1% | -6.53% (inactive) | -5% (inactive)
CCOC(=O)N1CCC(NC(=O)CCC(=O)N2CC(C)Oc3ccc(Cl)cc32)CC1 (stereo not given) | 104% | 96% (inactive) | 104% (inactive) | 94.6% (inactive) | 92.5% (inactive) | 6.71% (inactive) | 85.8% | 92.5% | -5.53% (inactive) | -9.33% (inactive)
CC(=O)N1CCc2cc(S(=O)(=O)CCC(=O)N3CCN(C(=O)c4ccco4)CC3)ccc21 | 99% | 88.5% (inactive) | 99% (inactive) | 104% (inactive) | 98.2% (inactive) | 10.1% (inactive) | 88.1% | 98.2% | -5.47% (inactive) | 2.95% (inactive)
CCCOc1ccccc1NC(=O)c1ccc(N)cc1 | 95% | 84% (inactive) | 95% (inactive) | 100% (inactive) | 98.2% (inactive) | 7.58% (inactive) | 90.6% | 98.2% | -5.53% (inactive) | -2.17% (inactive)
CCN(CC)c1ccc2c(C)c(-c3ccc(N)cc3)c(=O)oc2c1 | 96.5% | 84.5% (inactive) | 96.5% (inactive) | 60.4% (inactive) | 61.8% (inactive) | -9.77% (inactive) | 71.6% | 61.8% | -7.33% (inactive) | 12.3% (inactive)
CN(C)S(=O)(=O)c1ccc(C(=O)N2CCCC2c2nc3ccccc3s2)cc1 (stereo not given) | 98% | 127% (inactive) | 98% (inactive) | 91.1% (inactive) | 94.9% (inactive) | 1.97% (inactive) | 92.9% | 94.9% | -1.49% (inactive) | 3.93% (inactive)
CCOP(=O)(c1ccc(N(C)C)cc1)C(O)c1c(Cl)cccc1Cl (stereo not given) | 83% | 87.5% (inactive) | 83% (inactive) | 97.4% (inactive) | 90.1% (inactive) | 0.49% (inactive) | 89.6% | 90.1% | -1.6% (inactive) | -2.58% (inactive)
Cc1ccc(OCC(=O)N2CCN(C(=O)CCC3CCCC3)CC2)cc1 | 104% | 93.5% (inactive) | 104% (inactive) | 94.6% (inactive) | 86.6% (inactive) | -13.4% (inactive) | 100% | 86.6% | -6.89% (inactive) | -2.33% (inactive)
CC(C)C(c1nnnn1C1CCCC1)N1CCN(C(=O)c2ccco2)CC1 (stereo not given) | 114% | 96% (inactive) | 114% (inactive) | 82.1% (inactive) | 88.8% (inactive) | 15.8% (inactive) | 72.9% | 88.8% | -1.82% (inactive) | -11.8% (inactive)
COc1ccc(-c2nnc(SCC(=O)Nc3cc(C)on3)n2C)cc1OC | 101% | 90% (inactive) | 101% (inactive) | 108% (inactive) | 105% (inactive) | 11.9% (inactive) | 92.6% | 105% | -6.22% (inactive) | 4.59% (inactive)
CC1(C)CC(=O)CC(C)(C)N1OC(=O)c1ccccn1 | 106% | 94% (inactive) | 106% (inactive) | 94% (inactive) | 102% (inactive) | 8.9% (inactive) | 93.6% | 102% | -2.3% (inactive) | 5.74% (inactive)
CC(=O)Nc1ccc(NC(=O)c2cc(C)nn2-c2ccccc2)cc1 | 84% | 116% (inactive) | 84% (inactive) | 89.5% (inactive) | 108% (inactive) | 12.7% (inactive) | 95.5% | 108% | 2.53% (inactive) | -7.9% (inactive)
Cc1ccc(S(=O)(=O)N2CCN(C(=O)CSc3nnnn3C)C2)cc1 | 110% | 104% (inactive) | 110% (inactive) | 85.3% (inactive) | 102% (inactive) | 1.78% (inactive) | 101% | 102% | -0.66% (inactive) | 0.17% (inactive)
CCOc1ccccc1Nc1nnc(SCC(=O)N2CCCC2)s1 | 104% | 91.5% (inactive) | 104% (inactive) | 103% (inactive) | 101% (inactive) | 7.78% (inactive) | 92.8% | 101% | -3.12% (inactive) | -0.95% (inactive)
CCCCn1c(CN2CCN(CCO)CC2)nc2ccccc21 | 84% | 92% (inactive) | 84% (inactive) | 91.8% (inactive) | 96% (inactive) | 5.24% (inactive) | 90.7% | 96% | -0.39% (inactive) | -6.55% (inactive)
COCCNC(=O)c1ccc(CS(=O)(=O)c2ccc(OC)cc2)o1 | 97% | 121% (inactive) | 97% (inactive) | 87% (inactive) | 109% (inactive) | 15.8% (inactive) | 93.5% | 109% | -1.03% (inactive) | 2.67% (inactive)
O=C(COC(=O)c1ccco1)NCc1cccs1 | 112% | 97.5% (inactive) | 112% (inactive) | 98.9% (inactive) | 106% (inactive) | 10.7% (inactive) | 95.3% | 106% | -7.76% (inactive) | 0% (inactive)
COc1cc(C2C(C#N)=C(C)NC3=C2C(=O)CC(C)(C)C3)ccc1O (stereo not given) | 100% | 84% (inactive) | 100% (inactive) | 94.7% (inactive) | 101% (inactive) | 3.54% (inactive) | 97.1% | 101% | -6.13% (inactive) | -7.46% (inactive)
COc1cccc(-n2nnc3c(=O)n(Cc4cccc(F)c4)cnc32)c1 | 96.5% | 104% (inactive) | 96.5% (inactive) | 91.7% (inactive) | 99.9% (inactive) | 5.36% (inactive) | 94.6% | 99.9% | -2.7% (inactive) | 16.8% (inactive)
O=C(NCc1ccc(Cl)cc1)c1ccc(COCC(F)(F)F)o1 | 100% | 91% (inactive) | 100% (inactive) | 88.5% (inactive) | 101% (inactive) | 20.9% (inactive) | 79.7% | 101% | -1.45% (inactive) | -5.27% (inactive)
COc1ccc(-c2c(=O)n(OCc3ccccn3)c3ccccc3[n+]2[O-])cc1OC | 105% | 98% (inactive) | 105% (inactive) | 87.6% (inactive) | 89.2% (inactive) | -2.4% (inactive) | 91.6% | 89.2% | -4% (inactive) | -3.65% (inactive)
CCCCOC(=O)CSc1nc2c(cc1C#N)C(=O)CC(C)(C)C2 | 87% | 86% (inactive) | 87% (inactive) | 91.2% (inactive) | 78.8% (inactive) | -10.6% (inactive) | 89.4% | 78.8% | -5.13% (inactive) | -2.73% (inactive)
Cc1cc(C)c2oc(=O)cc(CN3CCOCC3)c2c1 | 102% | 97% (inactive) | 102% (inactive) | 87.3% (inactive) | 91.4% (inactive) | 3.58% (inactive) | 87.9% | 91.4% | -6.93% (inactive) | 2.26% (inactive)
CCn1c(CSc2nnc(-c3cccnc3)n2-c2ccccc2C)nc2cc(C(=O)O)ccc21 | 95.5% | 109% (inactive) | 95.5% (inactive) | 94% (inactive) | 99.1% (inactive) | 11.4% (inactive) | 87.8% | 99.1% | -3.56% (inactive) | -7.3% (inactive)
COc1ccccc1-c1coc2c(CN3CCN(CCO)CC3)c(O)ccc2c1=O | 87.5% | 93.5% (inactive) | 87.5% (inactive) | 94.5% (inactive) | 106% (inactive) | 18.9% (inactive) | 87.5% | 106% | -4.27% (inactive) | 0.65% (inactive)
CC(C)CN(CC(C)C)C(=O)C12CCC(C)(C(=O)C1)C2(C)C (stereo not given) | 74% | 103% (inactive) | 74% (inactive) | 110% (inactive) | 96.8% (inactive) | 12.3% (inactive) | 84.4% | 96.8% | 1.33% (inactive) | -7.62% (inactive)
CN1CCN(c2nc3c(c(=O)[nH]c(=O)n3C)n2CCOc2ccccc2)CC1 | 75.5% | 85.5% (inactive) | 75.5% (inactive) | 80.1% (inactive) | 92.2% (inactive) | 0.615% (inactive) | 91.5% | 92.2% | -6.49% (inactive) | 2.62% (inactive)
CCOC(=O)C1CCN(c2nc3ccccc3nc2C(C#N)C(=O)OC(C)C)CC1 (stereo not given) | 95% | 124% (inactive) | 95% (inactive) | 83.9% (inactive) | 84.2% (inactive) | -3.45% (inactive) | 87.6% | 84.2% | 1.37% (inactive) | 4.6% (inactive)
